Values belong to the compound of their own block, whether it stands above or below them. Calls of active or inactive are those of the source. The calls are words filed in the database; no cut-off is given here.
How the values were obtained:
Mus musculus [1] = assay: Neurotoxicity in albino Carworth Farms No.1 mouse at 300 mg/kg, ip after 0.5 hrs by rotarod test; type: toxicity, organism-based; settings: in vivo
Method in brief: (§1)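 Mice (albino Carworth Farms No.1) were dosed i.p. at 30, 100 or 300 mg/kg in 0.5% methylcellulose. They were tested 0.5 and 4 h later on a 1-inch knurled rod rotating at 6 rpm. Neurotoxicity was scored if a mouse could not stay on the rod for at least 1 min in each of three trials. Results are given as animals toxic/animals tested, with deaths noted.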

Mus musculus [2] = assay: Anticonvulsant activity in albino Carworth Farms No.1 mouse assessed as protection against subcutaneous dosed pentetrazol-induced seizures at 100 mg/kg, ip after 4 hrs; type: functional, organism-based
Method in brief: (§2)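 Mouse i.p. screen in Carworth Farms No.1 albino mice at 30, 100 or 300 mg/kg in 0.5% methylcellulose. Testing was at 0.5 and 4 h after injection, by maximal electroshock or by subcutaneous pentetrazol challenge. Scoring was number protected / number used.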

Mus musculus [3] = assay: Anticonvulsant activity in albino Carworth Farms No.1 mouse assessed as protection against subcutaneous dosed pentetrazol-induced seizures at 100 mg/kg, ip after 0.5 hrs; type: functional, organism-based; method in brief: as §2
Mus musculus [4] = assay: Anticonvulsant activity in albino Carworth Farms No.1 mouse assessed as protection against subcutaneous dosed pentetrazol-induced seizures at 30 mg/kg, ip after 4 hrs; type: functional, organism-based; method in brief: as §2
Mus musculus [5] = assay: Anticonvulsant activity in albino Carworth Farms No.1 mouse assessed as protection against maximal electroshock-induced seizures at 300 mg/kg, ip after 4 hrs; type: functional, organism-based; method in brief: as §2
Mus musculus [6] = assay: Anticonvulsant activity in albino Carworth Farms No.1 mouse assessed as protection against maximal electroshock-induced seizures at 300 mg/kg, ip after 0.5 hrs; type: functional, organism-based; method in brief: as §2
Mus musculus [7] = assay: Anticonvulsant activity in albino Carworth Farms No.1 mouse assessed as protection against maximal electroshock-induced seizures at 100 mg/kg, ip after 4 hrs; type: functional, organism-based; method in brief: as §2
Mus musculus [8] = assay: Anticonvulsant activity in albino Carworth Farms No.1 mouse assessed as protection against maximal electroshock-induced seizures at 30 mg/kg, ip after 0.5 hrs; type: functional, organism-based; method in brief: as §2
Salmonella typhimurium [9] = assay: Mutagenicity in Salmonella typhimurium TA98 assessed as number of revertants at 500 ug/plate by Ames test (reference value: 23 +/- 3); type: toxicity, organism-based; settings: salmonella enterica subsp. enterica serovar typhimurium
Salmonella typhimurium [10] = assay: Mutagenicity in Salmonella typhimurium TA100 assessed as mutagenic index at 4 ug/plate by Ames test; type: toxicity, organism-based; settings: salmonella enterica subsp. enterica serovar typhimurium
Method in brief: (§3)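 Ames preincubation test. Strain culture was grown 12 h at 37 °C in nutrient broth, then mixed with compound in DMSO (final 4, 20, 100, 500, 1000 per plate) and buffer in top agar with trace histidine. This was plated on glucose minimal agar for 48 h at 37 °C. Mutagenic index = revertants with compound / DMSO control revertants, from three independent repeats.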

Salmonella typhimurium [11] = assay: Mutagenicity in Salmonella typhimurium TA100 assessed as mutagenic index at 20 ug/plate by Ames test; type: toxicity, organism-based; settings: salmonella enterica subsp. enterica serovar typhimurium; method in brief: as §3
Salmonella typhimurium [12] = assay: Mutagenicity in Salmonella typhimurium TA100 assessed as mutagenic index at 100 ug/plate by Ames test; type: toxicity, organism-based; settings: salmonella enterica subsp. enterica serovar typhimurium; method in brief: as §3
Salmonella typhimurium [13] = assay: Mutagenicity in Salmonella typhimurium TA100 assessed as mutagenic index at 500 ug/plate by Ames test; type: toxicity, organism-based; settings: salmonella enterica subsp. enterica serovar typhimurium; method in brief: as §3
Salmonella typhimurium [14] = assay: Mutagenicity in Salmonella typhimurium TA100 assessed as assessed as mutagenic index at 1000 ug/plate by Ames test; type: toxicity, organism-based; settings: salmonella enterica subsp. enterica serovar typhimurium; method in brief: as §3
Salmonella typhimurium [15] = assay: Mutagenicity in Salmonella typhimurium TA1535 assessed as assessed as mutagenic index at 4 ug/plate by Ames test; type: toxicity, organism-based; settings: salmonella enterica subsp. enterica serovar typhimurium; method in brief: as §3
Salmonella typhimurium [16] = assay: Mutagenicity in Salmonella typhimurium TA1535 assessed as assessed as mutagenic index at 20 ug/plate by Ames test; type: toxicity, organism-based; settings: salmonella enterica subsp. enterica serovar typhimurium; method in brief: as §3
Salmonella typhimurium [17] = assay: Mutagenicity in Salmonella typhimurium TA1535 assessed assessed as mutagenic index at 100 ug/plate by Ames test; type: toxicity, organism-based; settings: salmonella enterica subsp. enterica serovar typhimurium
Salmonella typhimurium [18] = assay: Mutagenicity in Salmonella typhimurium TA1535 assessed as mutagenic index at 1000 ug/plate by Ames test; type: toxicity, organism-based; settings: salmonella enterica subsp. enterica serovar typhimurium
Salmonella typhimurium [19] = assay: Mutagenicity in Salmonella typhimurium TA98 assessed as mutagenic index at 4 ug/plate by Ames test; type: toxicity, organism-based; settings: salmonella enterica subsp. enterica serovar typhimurium
Salmonella typhimurium [20] = assay: Mutagenicity in Salmonella typhimurium TA98 assessed as mutagenic index at 500 ug/plate by Ames test; type: toxicity, organism-based; settings: salmonella enterica subsp. enterica serovar typhimurium
Mus musculus [21] = assay: Neurotoxicity in albino Carworth Farms No.1 mouse at 300 mg/kg, ip after 4 hrs by rotarod test; type: toxicity, organism-based; settings: in vivo; method in brief: as §1
[22] = Lipophilicity of the compound using 95% methanol in water at 1 mg/ml by RT-TLC analysis; type: physicochemical; settings: buffer
Method in brief: (§4)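 Reversed-phase TLC with a methanol–water mobile phase at the stated methanol content (v/v). Compounds were spotted from 1 mg/mL methanol solutions after 1 h chamber saturation and located under UV light. Rf was measured and RM = log(1/Rf − 1) calculated.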

[23] = Lipophilicity of the compound using 90% methanol in water at 1 mg/ml by RT-TLC analysis; type: physicochemical; settings: buffer; method in brief: as §4
[24] = Lipophilicity of the compound using 65% methanol in water at 1 mg/ml by RT-TLC analysis; type: physicochemical; settings: buffer; method in brief: as §4
[25] = Lipophilicity of the compound at 1 mg/ml by RT-TLC analysis relative to 0% methanol; type: physicochemical; settings: methanol/water
Method in brief: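 Reversed-phase TLC used methanol–water mobile phases of 95–65% methanol. Compounds were applied from 1 mg/mL methanol solutions after 1 h chamber saturation, with UV detection. RM = log(1/Rf − 1) was calculated at each methanol level and extrapolated linearly (RM = RM0 + bC) to 0% methanol to give RM0.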

Salmonella typhimurium [26] = assay: Mutagenicity in Salmonella typhimurium TA1535 assessed as number of revertants at 500 ug/plate by Ames test (reference value: 10 +/- 3); type: toxicity, organism-based; settings: salmonella enterica subsp. enterica serovar typhimurium
Salmonella typhimurium [27] = assay: Mutagenicity in Salmonella typhimurium TA1535 assessed as number of revertants at 100 ug/plate by Ames test (reference value: 10 +/- 3); type: toxicity, organism-based; settings: salmonella enterica subsp. enterica serovar typhimurium
Salmonella typhimurium [28] = assay: Mutagenicity in Salmonella typhimurium TA1535 assessed as number of revertants at 20 ug/plate by Ames test (reference value: 10 +/- 3); type: toxicity, organism-based; settings: salmonella enterica subsp. enterica serovar typhimurium
Salmonella typhimurium [29] = assay: Mutagenicity in Salmonella typhimurium TA1535 assessed as number of revertants at 4 ug/plate by Ames test (reference value: 10 +/- 3); type: toxicity, organism-based; settings: salmonella enterica subsp. enterica serovar typhimurium
Salmonella typhimurium [30] = assay: Mutagenicity in Salmonella typhimurium TA100 assessed as number of revertants at 1000 ug/plate by Ames test (reference value: 77 +/-4); type: toxicity, organism-based; settings: salmonella enterica subsp. enterica serovar typhimurium
Method in brief: (§5)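 Salmonella TA100 preincubation Ames assay: overnight-type 12 h broth culture at 37 °C, compound in DMSO at final 4–1000 per plate, top agar with trace histidine, glucose minimal agar, 48 h at 37 °C. Revertant colonies per plate were counted, with a DMSO negative control and a sodium azide positive control. Three independent repetitions were run.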

Salmonella typhimurium [31] = assay: Mutagenicity in Salmonella typhimurium TA100 assessed as number of revertants at 500 ug/plate by Ames test (reference value: 77 +/-4); type: toxicity, organism-based; settings: salmonella enterica subsp. enterica serovar typhimurium; method in brief: as §5
Salmonella typhimurium [32] = assay: Mutagenicity in Salmonella typhimurium TA100 assessed as number of revertants at 100 ug/plate by Ames test (reference value: 77 +/-4); type: toxicity, organism-based; settings: salmonella enterica subsp. enterica serovar typhimurium; method in brief: as §5
Salmonella typhimurium [33] = assay: Mutagenicity in Salmonella typhimurium TA100 assessed as number of revertants at 20 ug/plate by Ames test (reference value: 77 +/-4); type: toxicity, organism-based; settings: salmonella enterica subsp. enterica serovar typhimurium; method in brief: as §5
Salmonella typhimurium [34] = assay: Mutagenicity in Salmonella typhimurium TA100 assessed as number of revertants at 4 ug/plate by Ames test (reference value: 77 +/-4); type: toxicity, organism-based; settings: salmonella enterica subsp. enterica serovar typhimurium; method in brief: as §5

- Rm [22]: -0.52
- Rm [23]: -0.43
- Rm [24]: 0.33
- Rm [25]: 2.054
SMILES: O=C(/C=C/c1ccccc1)N[C@H]1CCCC[C@@H]1O (racemic)
- Activity (Mus musculus [1]): Toxic
- Activity (Mus musculus [2]): inactive
- Activity (Mus musculus [3]): inactive
- Activity (Mus musculus [4]): inactive
- Activity (Mus musculus [5]): inactive
- Activity (Mus musculus [6]): inactive
- Activity (Mus musculus [7]): inactive
- Activity (Mus musculus [8]): inactive
- Activity (Salmonella typhimurium [9]): 19
- Activity_index (Salmonella typhimurium [10]): 0.9
- Activity_index (Salmonella typhimurium [11]): 1
- Activity_index (Salmonella typhimurium [12]): 0.9
- Activity_index (Salmonella typhimurium [13]): 1
- Activity_index (Salmonella typhimurium [14]): 0.9
- Activity_index (Salmonella typhimurium [15]): 0.5
- Activity_index (Salmonella typhimurium [16]): 1.4
- Activity_index (Salmonella typhimurium [17]): 0.6
- Activity_index (Salmonella typhimurium [18]): 0.6
- Activity_index (Salmonella typhimurium [19]): 1
- Activity_index (Salmonella typhimurium [20]): 0.8
- Activity (Mus musculus [21]): Toxic
- Activity (Salmonella typhimurium [26]): 7
- Activity (Salmonella typhimurium [27]): 6
- Activity (Salmonella typhimurium [28]): 14
- Activity (Salmonella typhimurium [29]): 5
- Activity (Salmonella typhimurium [30]): 70
- Activity (Salmonella typhimurium [31]): 73
- Activity (Salmonella typhimurium [32]): 72
- Activity (Salmonella typhimurium [33]): 79
- Activity (Salmonella typhimurium [34]): 71

- Rm [22]: -0.66
- Rm [23]: -0.52
- Rm [24]: 0.19
- Rm [25]: 1.937
SMILES: CCC(O)CNC(=O)/C=C/c1ccccc1 (racemic)
- Activity (Mus musculus [1]): Non-toxic
- Activity (Mus musculus [2]): inactive
- Activity (Mus musculus [3]): inactive
- Activity (Mus musculus [4]): inactive
- Activity (Mus musculus [5]): inactive
- Activity (Mus musculus [6]): Active
- Activity (Mus musculus [7]): inactive
- Activity (Mus musculus [8]): inactive
- Activity (Salmonella typhimurium [9]): 17
- Activity_index (Salmonella typhimurium [10]): 0.8
- Activity_index (Salmonella typhimurium [11]): 0.8
- Activity_index (Salmonella typhimurium [12]): 0.8
- Activity_index (Salmonella typhimurium [13]): 0.8
- Activity_index (Salmonella typhimurium [14]): 0.9
- Activity_index (Salmonella typhimurium [15]): 0.9
- Activity_index (Salmonella typhimurium [16]): 1.4
- Activity_index (Salmonella typhimurium [17]): 0.5
- Activity_index (Salmonella typhimurium [18]): 0.6
- Activity_index (Salmonella typhimurium [19]): 0.9
- Activity_index (Salmonella typhimurium [20]): 0.7
- Activity (Mus musculus [21]): Non-toxic
- Activity (Salmonella typhimurium [26]): 7
- Activity (Salmonella typhimurium [27]): 5
- Activity (Salmonella typhimurium [28]): 14
- Activity (Salmonella typhimurium [29]): 9
- Activity (Salmonella typhimurium [30]): 72
- Activity (Salmonella typhimurium [31]): 60
- Activity (Salmonella typhimurium [32]): 62
- Activity (Salmonella typhimurium [33]): 64
- Activity (Salmonella typhimurium [34]): 60

- Rm [22]: -0.6
- Rm [23]: -0.48
- Rm [24]: 0.18
- Rm [25]: 2.579
SMILES: O=C(/C=C/c1ccccc1)N1CCC(O)CC1
- Activity (Mus musculus [2]): inactive
- Activity (Mus musculus [3]): inactive
- Activity (Mus musculus [4]): inactive
- Activity (Mus musculus [7]): inactive
- Activity (Mus musculus [8]): inactive
- Activity (Salmonella typhimurium [9]): 22
- Activity_index (Salmonella typhimurium [10]): 0.9
- Activity_index (Salmonella typhimurium [11]): 0.9
- Activity_index (Salmonella typhimurium [12]): 1
- Activity_index (Salmonella typhimurium [13]): 0.9
- Activity_index (Salmonella typhimurium [14]): 0.9
- Activity_index (Salmonella typhimurium [15]): 0.5
- Activity_index (Salmonella typhimurium [16]): 0.6
- Activity_index (Salmonella typhimurium [17]): 0.9
- Activity_index (Salmonella typhimurium [18]): 0.5
- Activity_index (Salmonella typhimurium [19]): 1
- Activity_index (Salmonella typhimurium [20]): 1
- Activity (Salmonella typhimurium [26]): 8
- Activity (Salmonella typhimurium [27]): 9
- Activity (Salmonella typhimurium [28]): 6
- Activity (Salmonella typhimurium [29]): 5
- Activity (Salmonella typhimurium [30]): 70
- Activity (Salmonella typhimurium [31]): 72
- Activity (Salmonella typhimurium [32]): 76
- Activity (Salmonella typhimurium [33]): 68
- Activity (Salmonella typhimurium [34]): 70

From ChEMBL document CHEMBL3739352, “Anticonvulsant activity, crystal structures, and preliminary safety evaluation of N-trans-cinnamoyl derivatives of selected (un)modified aminoalkanols” (Eur J Med Chem, 2016)
